Data on nine compounds can be found in ChEMBL document CHEMBL1144695, “Synthesis and evaluation of novel polyaminocarboxylate-based antitumor agents” (J Med Chem, 2008).

The subject of assay [1] is HeLa. Description: Cytotoxicity against human HeLa cells after 72 hrs by MTS assay. The class given is functional, cell-based. In outline:
(§1)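 Cells attached 24 h before dosing: HeLa at 2000 cells/well in MEM with 10% FBS, and HT29 at 5000 cells/well in RPMI-1640 with 10% FBS. At least five serial dilutions were added for 72 h at 37 °C in 5% CO2. MTS/PMS was then added for 3 h and absorbance read at 490 nm, relative to untreated solvent controls. Runs were at least triplicate, and IC50 came from nonlinear regression.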

In assay [2] the test system is HT-29. Description: Cytotoxicity against human HT29 cells after 72 hrs by MTS assay. As to conditions: HT-29, 72 h. The assay is classed as functional, cell-based. A digest of the protocol:
as §1
In general terms: Tetrazolium assays rely on reduction of a dye to a coloured formazan, in cell work by metabolically active cells.

Assay [3] deals with MRC5. Description: Induction of proliferation in human MRC5 cells. The arrangement: unit: fraction of untreated control. The assay is classed as functional. In outline: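 Normal MRC-5 lung fibroblasts were grown in EMEM with 10% FBS, seeded at 5000 cells/well and allowed 24 h to attach. Chelators at 50 µM were given for 72 h at 37 °C in 5% CO2. Read-out was MTS/PMS for 3 h, with absorbance at 490 nm expressed as a fraction of untreated solvent controls. Runs were at least triplicate.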

Consider `CC(=O)N(O)CCCCCNC(=O)CCC(=O)N(O)CCCCCNC(=O)CCC(=O)N(O)CCCCCN` [DEFEROXAMINE], for which the results for the IC50 in assay [1] and in assay [2] were greater than 50 µM and 36.1 µM, respectively.

As to `O=C(O)CN(CCN(CC(=O)O)CC(=O)O)CCN(CC(=O)O)CC(=O)O` [PENTETIC ACID], the IC50 was 264 µM in assay [1] and 39.1 µM in assay [2].

Regarding `O=C(O)CN1CCN(CCN(CC(=O)O)Cc2ccc([N+](=O)[O-])cc2)CCN(CC(=O)O)CC1`, the IC50 in assay [1] was determined as 8.4 µM; in assay [2], 6.8 µM. In addition, the Activity in assay [3] is 2.

On to `O=C(O)CN1CCN(CCN(CC(=O)O)Cc2ccccc2)CCN(CC(=O)O)CC1`, for which the IC50 in assay [1] was 4.4 µM; in assay [2], 2.6 µM. Moreover, in assay [3], the Activity came to 2.

On to `O=C(O)CNC(Cc1ccc(Nc2ccc([N+](=O)[O-])c3nonc23)cc1)CN1CCN(CC(=O)O)CCN(CC(=O)O)CC1` (stereo unspecified), for which, in assay [3], the Activity is given as 2.

Consider `O=C(O)CN1CCN(CC(=O)O)CCN(CC(Cc2ccc([N+](=O)[O-])cc2)N(CC(=O)O)CC(=O)O)CC1` (stereo unspecified), for which the IC50 in assay [1] is greater than 100 µM; in assay [2], 45.7 µM.

As for `O=C(O)CNCCN1CCN(CC(=O)O)CCN(CC(=O)O)CC1`, the figures for the IC50 in assay [1] and in assay [2] were 5.7 µM and 4.7 µM, respectively. Also, the Activity in assay [3] is given as 2.

`O=C(O)CN1CCN(CCN(CC(=O)O)CC(=O)O)CCN(CC(=O)O)CC1`: the Activity in assay [3] is 2. The IC50 in assay [2] stood at 7.3 µM.

On to `O=C(O)CNC(Cc1ccc([N+](=O)[O-])cc1)CN1CCN(CC(=O)O)CCN(CC(=O)O)CC1` (stereo unspecified), for which the IC50 in assay [1] came to 7.1 µM; in assay [2] it was 5 µM. This compound showed an Activity in assay [3] of 2.

The IC50 is the midpoint of a concentration-inhibition curve.
